According to ChEMBL document CHEMBL3272286, “Inhibitors of Bacillus subtilis DNA polymerase III. Structure-activity relationships of 6-(phenylhydrazino)uracils” (J Med Chem, 1977):

What was measured:
[1] = Inhibition of wild type Bacillus subtilis DNA polymerase-3 using DNAase 1-treated DNA as template assessed as inhibition of dGTP truncated DNA synthesis by measuring incorporation of [3H]-TMP in presence of dithiothreitol
Summary of the method: (§1)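 dGTP-omitted pol III reaction, 30 °C, 5 min, in 0.05 mL: 20% glycerol, 50 mM Tris HCl pH 7.6, 10 mM MgCl2, 30 mM NaCl, 1.2 mM DNAase I-activated calf thymus DNA, 5 mM DTT, 0.1 mg/mL BSA, 10 μM each dATP, dCTP and [3H]-TTP, 0.005-0.1 unit enzyme. Read-out is acid-insoluble radioactivity. Ki is the inhibitor concentration giving 50% inhibition.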

[2] = Inhibition of HPUra/HPiCyt-resistant Bacillus subtilis DNA polymerase-3/azp-12 mutant using DNAase 1-treated DNA as template assessed as inhibition of dGTP truncated DNA synthesis by measuring incorporation of [3H]-TMP in presence of dithiothreitol; summary of the method: as §1
[3] = test system: Bacillus subtilis; assay: Inhibition of wild type Bacillus subtilis DNA polymerase-3 using DNAase 1-treated DNA as template assessed as inhibition of dGTP truncated DNA synthesis by measuring incorporation of [3H]-TMP at 20 uM in presence of dithiothreitol relative to control; summary of the method: as §1
[4] = test system: Bacillus subtilis; assay: Inhibition of HPUra/HPiCyt-resistant Bacillus subtilis DNA polymerase-3/azp-12 mutant using DNAase 1-treated DNA as template assessed as inhibition of dGTP truncated DNA synthesis by measuring incorporation of [3H]-TMP at 20 uM relative to control in presence of dithiothreitol; summary of the method: as §1
[5] = test system: Bacillus subtilis; assay: Resistance ratio of Ki for HPUra/HPiCyt-resistant Bacillus subtilis DNA polymerase-3/azp-12 mutant to Ki for wild type Bacillus subtilis DNA polymerase-3
[6] = test system: Bacillus subtilis; assay: Inhibition of wild type Bacillus subtilis DNA polymerase-3 using DNAase 1-treated DNA as template assessed as inhibition of dGTP truncated DNA synthesis by measuring incorporation of [3H]-TMP at 1 mM in presence of dithiothreitol relative to control; summary of the method: as §1

SMILES | Ki [1] | further results
O=c1cc(NNc2ccc([N+](=O)[O-])cc2)[nH]c(=O)[nH]1 | 26.3 µM | 
Cc1cc(NNc2cc(=O)[nH]c(=O)[nH]2)cc(C)c1O | 124 µM | 
O=c1cc(NNc2ccc(O)c(Cl)c2)[nH]c(=O)[nH]1 | 8.8 µM | 
CN(Nc1cc(=O)[nH]c(=O)[nH]1)c1ccccc1 | 480 µM | 
CS(=O)(=O)c1ccc(NNc2cc(=O)[nH]c(=O)[nH]2)cc1 | 209 µM | 
Cc1ccc(NNc2cc(=O)[nH]c(=O)[nH]2)cc1C | 1.4 µM | 
Nc1ccc(NNc2cc(=O)[nH]c(=O)[nH]2)cc1 | 7.1 µM | Ki [2]: 76.4 µM
CCCCc1ccc(NNc2cc(=O)[nH]c(=O)[nH]2)cc1 | 2300 µM | 
O=c1cc(NNc2ccc(Br)cc2)[nH]c(=O)[nH]1 | 0.7 µM | inhibition [3]: 82%; inhibition [4]: 95%
Cc1cc(NNc2cc(=O)[nH]c(=O)[nH]2)ccc1O | 51.2 µM | 
O=c1cc(NNc2ccc(Cl)cc2)[nH]c(=O)[nH]1 | 0.9 µM | inhibition [3]: 91%; inhibition [4]: 95%
O=c1cc(NNc2ccc(F)cc2)[nH]c(=O)[nH]1 | 3 µM | inhibition [3]: 82%; inhibition [4]: 93%
Nc1nc(NNc2ccc(O)cc2)cc(=O)[nH]1 |  | Ratio Ki [5]: 30
Nc1cc(O)nc(O)n1 |  | inhibition [6]: < 10%
O=c1cc(NNc2ccc(O)cc2)[nH]c(=O)[nH]1 | 0.4 µM | Ratio Ki [5]: 50; Ki [2]: 20 µM
O=C(O)c1ccc(NNc2cc(=O)[nH]c(=O)[nH]2)cc1 | 98 µM | 
CCc1ccc(NNc2cc(=O)[nH]c(=O)[nH]2)cc1 | 1.6 µM | 
NNc1cc(=O)[nH]c(=O)[nH]1 |  | inhibition [6]: < 10%
O=c1cc(NNc2ccc(Cl)c(Cl)c2)[nH]c(=O)[nH]1 | 0.6 µM | 
CC(=O)Nc1ccc(NNc2cc(=O)[nH]c(=O)[nH]2)cc1 | 560 µM | 
Cn1c(NNc2ccccc2)cc(=O)[nH]c1=O |  | inhibition [6]: < 10%
Cc1ccc(NNc2cc(=O)[nH]c(=O)[nH]2)cc1Cl | 0.8 µM | 

Now from value to molecule, other results behind:

Ki [1] | SMILES | further results
1.4 µM | O=c1cc(NNc2ccccc2)[nH]c(=O)[nH]1 | Ki [2]: 2.1 µM
0.5 µM | Cn1c(=O)cc(NNc2ccc(O)cc2)[nH]c1=O | 
0.5 µM | Cc1ccc(NNc2cc(=O)[nH]c(=O)[nH]2)cc1 | Ki [2]: 0.4 µM
1.1 µM | O=c1cc(NNc2cccc(Cl)c2)[nH]c(=O)[nH]1 | 
1.6 µM | Cn1c(=O)cc(NNc2ccccc2)[nH]c1=O | 
1.4 µM | O=c1cc(NNc2cccc(Br)c2)[nH]c(=O)[nH]1 | 
562 µM | CCc1ccccc1NNc1cc(=O)[nH]c(=O)[nH]1 | 
2.5 µM | Cc1cccc(NNc2cc(=O)[nH]c(=O)[nH]2)c1 | inhibition [3]: 80%; inhibition [4]: 85%
234 µM | Cc1ccccc1NNc1cc(=O)[nH]c(=O)[nH]1 | 
0.7 µM | O=c1cc(NNc2cccc(F)c2)[nH]c(=O)[nH]1 | 
7.2 µM | O=c1cc(NNc2ccccc2F)[nH]c(=O)[nH]1 | 
